# Tests used:
# [1] = molecular target: T1, Calpain-1 catalytic subunit (Homo sapiens, UniProt P07384); assay: The calpain inhibitory activity(I 50) was measured as ability to enter the platelet to inhibit calpain after cell lysis(assay 2); conditions: read-out: I50
# T1 sequence (P07384 whole entry): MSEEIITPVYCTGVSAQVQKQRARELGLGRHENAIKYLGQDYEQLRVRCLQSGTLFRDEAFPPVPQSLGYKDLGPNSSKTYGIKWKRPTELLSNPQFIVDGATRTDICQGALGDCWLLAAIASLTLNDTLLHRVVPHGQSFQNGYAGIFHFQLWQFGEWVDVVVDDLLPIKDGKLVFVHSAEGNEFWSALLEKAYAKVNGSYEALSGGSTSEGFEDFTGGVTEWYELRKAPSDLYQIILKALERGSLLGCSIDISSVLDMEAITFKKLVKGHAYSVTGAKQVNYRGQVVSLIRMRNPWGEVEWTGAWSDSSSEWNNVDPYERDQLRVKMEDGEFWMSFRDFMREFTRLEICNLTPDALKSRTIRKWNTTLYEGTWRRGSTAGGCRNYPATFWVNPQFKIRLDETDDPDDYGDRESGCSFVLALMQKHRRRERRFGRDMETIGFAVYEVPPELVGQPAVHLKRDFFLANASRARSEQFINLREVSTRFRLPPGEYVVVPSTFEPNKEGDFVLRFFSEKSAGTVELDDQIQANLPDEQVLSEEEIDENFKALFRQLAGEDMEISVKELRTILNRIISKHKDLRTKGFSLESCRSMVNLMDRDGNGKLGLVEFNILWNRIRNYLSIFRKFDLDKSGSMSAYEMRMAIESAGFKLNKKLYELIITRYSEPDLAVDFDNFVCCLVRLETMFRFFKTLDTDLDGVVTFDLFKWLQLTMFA
# Summary of the method: (§1)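 Washed human platelets (7 × 10⁸/mL, Hank's) were exposed to inhibitor for 15 min at 30 °C. Cells were diluted in Tyrode-HEPES pH 7.4, pelleted twice to remove free drug, resuspended in Hank's and equilibrated 3 min. They were then lysed with Triton X-100 plus CaCl₂ and [³H]casein for 20 min at 30 °C. TCA-soluble counts were measured. I50 came from a five-concentration line.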
# [2] = molecular target: T1, Calpain-1 catalytic subunit; assay: The calpain inhibitory activity(I 50) was measured as ability to enter the platelet and inhibit calpain in the intact cells(assay 3); (+)indicates substantial inhibition by 5-44 uM; type: cell-based
# Summary of the method: (§2)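 Washed human platelets (6 × 10⁸/mL, Hank's buffer) were preincubated with compound in DMSO at 30 °C for 15 min. Final concentrations were 0.8, 5.5, 44 or 440 μM. A23187 plus CaCl₂ was added for 10 min at room temperature. Samples were boiled in SDS sample buffer with leupeptin, run on 8% SDS-PAGE and stained with Coomassie. Loss of actin-binding protein and talin was scored.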
# [3] = molecular target: T1, Calpain-1 catalytic subunit; assay: The ability of compound to inhibit calpain in a preparation of lysed platelets was measured with a caseinolytic assay(assay 1); conditions: read-out: I50
# Summary of the method: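 Washed human platelets (6 × 10⁸/mL) in Hank's solution were preincubated with inhibitor at 30 °C for 3 min. CaCl₂, Triton X-100 and [³H]casein were then added and incubated 20 min at 30 °C. The reaction was stopped with TCA, and TCA-soluble radioactivity was counted. I50 was estimated from fractional inhibition at five inhibitor concentrations.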
# [4] = molecular target: T1, Calpain-1 catalytic subunit; assay: The ability of compound to inhibit calpain in a preparation of lysed platelets was measured with a caseinolytic assay(assay 1); (+) indicates the compound was inhibitory, but I50 was not determined
# [5] = molecular target: T1, Calpain-1 catalytic subunit; assay: The calpain inhibitory activity(I 50) was measured as ability to enter the platelet and inhibit calpain in the intact cells(assay 3); (-)indicates little inhibition by 444 uM; type: cell-based; summary of the method: as §2
# [6] = molecular target: T1, Calpain-1 catalytic subunit; assay: The calpain inhibitory activity(I 50) was measured as ability to enter the platelet to inhibit calpain after cell lysis(assay 2); (-)indicates little inhibition by 444 uM; summary of the method: as §1
Structure (SMILES),IC50 [1],I50 [2],IC50 [3],I50 [4],I50 [5],I50 [6]
CC(C)CCNC(=O)[C@H](CC(C)C)NC(=O)[C@H]1O[C@@H]1C(=O)OCCF,3000 nM,substantial inhibition by 5-44 uM,500 nM,–,–,–
CC(C)CCNC(=O)[C@H](CC(C)C)NC(=O)[C@H]1O[C@@H]1C(=O)OCC(Br)(Br)Br,5000 nM,substantial inhibition by 5-44 uM,–,substantial inhibition by 5-44 uM,–,–
CC(C)CCNC(=O)[C@H](CC(C)C)NC(=O)[C@H]1O[C@@H]1C(=O)NCCc1c[nH]c2ccc(O)cc12,4000 nM,–,6000 nM,–,Little inhibition,–
CCCCC(COC(=O)[C@H]1O[C@@H]1C(=O)N[C@@H](CC(C)C)C(=O)NCCC(C)C)NC(=O)[C@H](CC(C)C)NC(=O)OCc1ccccc1 (stereo partly drawn),–,–,100000 nM,–,Little inhibition,–
CC(C)CCNC(=O)[C@H](CC(C)C)NC(=O)[C@H]1O[C@@H]1C(=O)OCCBr,2000 nM,substantial inhibition by 5-44 uM,1000 nM,–,–,–
CC(C)CCNC(=O)[C@H](CC(C)C)NC(=O)[C@H]1O[C@@H]1C(=O)OCC(F)(F)F,2000 nM,substantial inhibition by 5-44 uM,–,substantial inhibition by 5-44 uM,–,–
CC(C)CCNC(=O)[C@H](CC(C)C)NC(=O)[C@H]1O[C@@H]1C(=O)OCCI,6000 nM,substantial inhibition by 5-44 uM,–,substantial inhibition by 5-44 uM,–,–
CCOC(=O)[C@H]1O[C@@H]1C(=O)N[C@@H](CC(C)C)C(=O)NCCC(C)C [ALOXISTATIN],4000 nM,substantial inhibition by 5-44 uM,4000 nM,–,–,–
CC(C)CCNC(=O)[C@H](CC(C)C)NC(=O)[C@H]1O[C@@H]1C(=O)O [E-64C],–,–,40 nM,–,Little inhibition,Little inhibition

# Continued by falling IC50 [1], values first:
IC50 [1],I50 [2],IC50 [3],I50 [4],I50 [5],I50 [6],Structure (SMILES)
2000 nM,substantial inhibition by 5-44 uM,2000 nM,–,–,–,CC(C)CCNC(=O)[C@H](CC(C)C)NC(=O)[C@H]1O[C@@H]1C(=O)Oc1ccc2[nH]cc(CCNC(=O)OC(C)(C)C)c2c1
2000 nM,substantial inhibition by 5-44 uM,–,substantial inhibition by 5-44 uM,–,–,CC(C)CCNC(=O)[C@H](CC(C)C)NC(=O)[C@H]1O[C@@H]1C(=O)OCc1ccccc1Cl
1000 nM,substantial inhibition by 5-44 uM,700 nM,–,–,–,CC(C)CCNC(=O)[C@H](CC(C)C)NC(=O)[C@H]1O[C@@H]1C(=O)OCC(Cl)(Cl)Cl
300 nM,substantial inhibition by 5-44 uM,2000 nM,–,–,–,CC(C)CCNC(=O)[C@H](CC(C)C)NC(=O)[C@H]1O[C@@H]1C(=O)OCCCl
